# Screening results from PubChem.
# Hits are enriched below; roughly 3% of the tested compounds scored in any of these assays.
# S100A4 inh HTS: S100A4-myosin IIA interaction inhibition; inhibition, % at 10.7 µM; P26447; S100A4/TAMRA-MyoIIA peptide fluorescence polarization; AID 652163; 360,000 tested, 0.14% active;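 active = mean inhibition of at least 70% across replicates, with every replicate also reaching that level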
# Target sequence (P26447 whole entry, looked up): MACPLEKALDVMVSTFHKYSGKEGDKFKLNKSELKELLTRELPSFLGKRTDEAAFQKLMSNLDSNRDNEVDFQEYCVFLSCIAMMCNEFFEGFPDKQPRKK
#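 assay system = human S100A4 monomer with TAMRA-labelled myosin IIA peptide | also added = labelled myosin peptide probe, 5 nM | incubation = 5 min between mix addition and reading | control set = DMSO and TFP controls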
# Cneo AK release: Cryptococcus neoformans lysis via adenylate kinase release; C. neoformans lysis, adenylate kinase release luminescence, 4 h; normalised: neutral wells 0, clomiphene wells 100; lysis activity, % at 15 µM; 360,000 tested, 0.2% active; AID 651654;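 active = mean lysis activity across replicates of at least 80%, whatever share of replicates individually reach that level; inactive = mean lysis activity below 80%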
#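 Test system: log-phase Cryptococcus neoformans yeast cells; Quantity: yeast cell density of 5 × 10^6 cells/mL; Buffer or medium: YPD; Doses: single compound concentration per well; Timing: 4 h at 37 °C static, read 1 h later; Measured by: AK luminescence; Read-out basis: lysis from increased AK signal; Control set: Clomiphene as positive control.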
# Ecoli rRNA inh: selective bacterial rRNA inhibition in E. coli; E. coli WT GFP vs humanized-ribosome RFP mutants, fluorescence, 24 h; stronger effect = lower value; DMSO median 0, no signal -100; GFP signal change (wild-type ribosome), % (test concentration not listed); 350,000 tested, 1.6% active; AID 720706;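 active = significant combined selectivity score with lowered wild-type GFP, culture density cut under 30%, mutant RFP and density less affected; inactive = any of these conditions unmet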
# SIRT5 inh: blocks human SIRT5 desuccinylation of peptide; Q9NXA8; Purified SirT5, succinyl-peptide AMC, trypsin-coupled fluorescence; inhibition, % at 15 µM; 330,000 tested, 1.1% active; in the data active = inhibition above about 15%
# Target sequence (Q9NXA8 whole entry, looked up): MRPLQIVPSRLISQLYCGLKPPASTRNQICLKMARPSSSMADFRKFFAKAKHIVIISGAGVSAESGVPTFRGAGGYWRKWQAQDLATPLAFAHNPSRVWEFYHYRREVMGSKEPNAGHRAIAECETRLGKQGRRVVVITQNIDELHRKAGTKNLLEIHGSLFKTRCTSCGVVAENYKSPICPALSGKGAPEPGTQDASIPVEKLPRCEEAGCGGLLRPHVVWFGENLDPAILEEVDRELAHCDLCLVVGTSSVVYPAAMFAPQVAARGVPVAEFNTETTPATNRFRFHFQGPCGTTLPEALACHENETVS
# PGC1a acetyl inh: lowers PGC1a acetylation signal in U2OS cells. AlphaScreen anti-acetyl-lysine; with virally co-expressed GCN5 acetyltransferase. 350,000 tested, 0.17% active. AID 651687. inhibition, % at 15.6 µM;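 active = every replicate shows inhibition of at least 40%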;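 also: 0% = neutral control wells and 100% = positive control wells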
# Statin myotox sup: suppressors of simvastatin-induced myotoxicity in C2C12 myotubes; ATP luminescence, 48 h; scaled: DMSO 0, geranylgeraniol control 100; rescue of ATP level, % at 7.49 µM; 330,000 tested, 0.78% active;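 active = mean ATP rescue above about 67%, or every replicate alone reaching that limit, limit read from the data, passing the limit was not always enough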;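 also: myotubes were challenged with 10 µM simvastatin during compound exposure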
# * marks the source's active call; other numbers are inactive results; x = no result shown.
SMILES,S100A4 inh HTS,Cneo AK release,Ecoli rRNA inh,SIRT5 inh,PGC1a acetyl inh,Statin myotox sup
CCCC(=O)Nc1ccc2c(c1)OC[C@H](C)N(Cc1ccccc1)C[C@H](C)[C@H](OC)CN(C)C2=O,-12,-1,-1,2,9,24
O=[N+]([O-])c1cccc(N=NNc2cccc([N+](=O)[O-])c2)c1,-8,-2,-27*,-1,x,x
Cc1ccc(-c2ccc([C@H]3[C@@H](CO)N4CCCCN(S(=O)(=O)c5cccc(C)c5)C[C@@H]34)cc2)cc1,3,-2,x,-3,6,x
Cc1noc(C)c1S(=O)(=O)Nc1ccc2c(c1)C(=O)N([C@@H](C)CO)C[C@@H](C)[C@H](CN(C)Cc1ccncc1)OCCCC[C@@H](C)O2,4,-2,0,-2,-1,x
C[C@@H]1CN([C@H](C)CO)C(=O)c2cc(N(C)C)ccc2O[C@@H]1CN(C)C(=O)Nc1ccc(C(F)(F)F)cc1,10,107*,-26,2,0,-20
Cc1cccc(-n2c(=O)cc(N3CCN(c4ccc(F)cc4)CC3)[nH]c2=O)c1,5,4,9,2,55*,-22
CCOC(=O)C1=NN(C(=O)Nc2ccc(OC)cc2)C2C(=O)N(c3cccc(C(F)(F)F)c3)C(=O)C12 (stereo not drawn),x,0,x,x,-5,102*
COc1ccc(NC(=O)Nc2ccc3c(c2)C(=O)N([C@@H](C)CO)C[C@H](C)[C@@H](CN(C)S(=O)(=O)c2ccc(F)cc2)OCCCC[C@@H](C)O3)cc1,6,0,1,8,1,x
O=C(Cc1ccccn1)N1CC(=O)N2[C@H](C1)[C@H](c1ccc(C#CC3CCCC3)cc1)[C@@H]2CO,-8,x,2,-3,x,x
CCC(=O)Nc1ccc2c(c1)OC[C@H](C)N(Cc1ccncc1)C[C@@H](C)[C@@H](OC)CN(C)C2=O,-5,-1,-1,3,9,-3
C[C@H](CO)N1C[C@H](C)[C@@H](CN(C)Cc2ccccc2)Oc2c(NC(=O)Cc3cn(C)c4ccccc34)cccc2C1=O,x,x,-4,x,x,x
CCN(CC)Cc1c(O)ccc2c([N+](=O)[O-])c(C)n(-c3ccc(OC)cc3)c12,x,1,x,x,46*,-27
NCC(O)CN(c1ccccc1)c1ccccc1 (stereo not drawn),-23,x,19,38*,-15,9
C[C@@H](NC(=O)C[C@@H]1C[C@@H]2c3cc(NC(=O)c4ccc5c(c4)OCO5)ccc3O[C@@H]2[C@H](CO)O1)c1ccccc1,4,-18,3,15*,1,1
O=C(C1CC1)N1CC2(C1)[C@H](c1ccccc1)[C@@H](CO)N2C(=O)CC1CC1,-2,x,-1,0,1,x
COc1ccc2c3c(n(C)c2c1)[C@H](CO)N(C)CC31CCN(S(C)(=O)=O)CC1,x,x,-5,x,x,x
COc1ccc2nc(SCC(=O)NCCc3ccccc3)[nH]c2c1,2,x,-24*,-3,x,x
O=C(C1CCCN(c2ncnc3c2nc2n3CCCCC2)C1)N1CCN(c2cccc(Cl)c2)CC1 (stereo not drawn),-4,0,-31,7,x,3
Cc1nn(CC(=O)NCCCN2CCC(Cc3ccccc3)CC2)c(=O)c2cc(-c3ccccc3)nn12,-4,3,1,25*,-11,-7
CCn1cc(CN2CCCC(CNS(=O)(=O)c3ccc(OC)cc3)C2)cn1 (stereo not drawn),-3,0,13,-3,x,x
Cc1ccc(S(=O)(=O)N(C)C[C@H]2Oc3ccc(NC(=O)Nc4c(C)noc4C)cc3C(=O)N([C@H](C)CO)C[C@@H]2C)cc1,-61,-2,1,14,-1,15
C[C@H](CO)N1C[C@H](C)[C@@H](CN(C)C(=O)Nc2ccc3c(c2)OCO3)Oc2cc(C3=CCCC3)ccc2S1(=O)=O,1,-1,5,20*,9,-100
COc1ccc(-c2c[n+](CC(=O)c3cccs3)c3n2CCC3)cc1,3,x,-21,-3,-3,x
O=S(=O)(N[C@@H]1CC[C@@H](CCn2cc(Cc3ccccc3)nn2)O[C@H]1CO)c1ccccc1F,-9,1,-5,20*,-2,7
C[C@@H]1CN([C@@H](C)CO)C(=O)c2cccc(NC(=O)Nc3cccc4ccccc34)c2O[C@H]1CN(C)C(=O)Nc1ccc(F)cc1,15,46,0,10,-5,-47
SMILES,S100A4 inh HTS,Cneo AK release,Ecoli rRNA inh,SIRT5 inh,PGC1a acetyl inh,Statin myotox sup
O=C(CN1c2ccccc2Sc2ccccc21)N/N=C/c1ccc([N+](=O)[O-])cc1,-2,0,-24*,0,-2,x
Cc1ccc(C2=NS(=O)(=O)N(C)C(C(=O)NC3CCCCC3)=C2)cc1,2,-1,-4,-5,2,15
Cc1sc2ncnc(Sc3ccccc3C(=O)O)c2c1C,-9,x,-24*,2,-3,x
CC(=O)Nc1ccc(NC(=O)c2ccc3c(c2)CCN3S(C)(=O)=O)cc1,-8,0,4,-3,-2,-3
Cc1ccc(CSc2nnc(CCNC(=O)OC(C)(C)C)o2)cc1,-2,-6,-25*,-4,3,x
O=C(C(=O)N1CCC(CNS(=O)(=O)c2ccc(F)c(F)c2)CC1)c1cc2ccccc2o1,23,x,-12*,x,x,x
COc1ccc(NC(=O)Nc2ccc3c(c2)C(=O)N([C@@H](C)CO)C[C@@H](C)[C@H](CN(C)Cc2ccncc2)O3)cc1,-1,-1,-3,0,1,32
COc1cccc(-c2ccc3c(c2)[C@H]2[C@H](CCN2C(=O)c2ccc4c(c2)OCO4)[C@H](CO)N3C)c1,98*,-12,2,3,-8,22
CCc1nc2ccc(C(=O)NCCOc3ccc(OC)cc3)cn2c1N(C)Cc1ccc(N(C)C)cc1,-2,-1,-23*,-2,x,-2
Cc1noc(C)c1S(=O)(=O)Nc1ccc2c(c1)CC(=O)N([C@H](C)CO)C[C@H](C)[C@@H](CN(C)Cc1ccc(C(=O)O)cc1)O2,53,x,2,25*,2,x
O=S(=O)(N[C@@H]1CC[C@H](CCn2cc(Cc3ccccc3)nn2)O[C@@H]1CO)c1ccccc1F,2,0,-6,1,1,3
COC(=O)[C@@H](NS(=O)(=O)c1cc(Br)ccc1Br)C(C)C,-3,-3,-26*,0,5,3
O=C1/C(=C\c2cccc(O)c2)SC(=S)N1Cc1ccccc1,-1,46,-20*,-3,8,46
O=[N+]([O-])c1ccc(N2CCN(Cc3ccc([N+](=O)[O-])o3)CC2)cc1,3,4,-23*,3,-11,12
